PHOSPHO1 inh: PubChem AID 1565 | recombinant PHOSPHO1, absorbance phosphatase assay | inhibition, % at 13.3 µM | hit rate 1.1% among 290,000 | Phosphoethanolamine/phosphocholine phosphatase (Homo sapiens), Q8TCT1; in the data active = inhibition above about 60%
Target sequence (Q8TCT1 whole entry, looked up): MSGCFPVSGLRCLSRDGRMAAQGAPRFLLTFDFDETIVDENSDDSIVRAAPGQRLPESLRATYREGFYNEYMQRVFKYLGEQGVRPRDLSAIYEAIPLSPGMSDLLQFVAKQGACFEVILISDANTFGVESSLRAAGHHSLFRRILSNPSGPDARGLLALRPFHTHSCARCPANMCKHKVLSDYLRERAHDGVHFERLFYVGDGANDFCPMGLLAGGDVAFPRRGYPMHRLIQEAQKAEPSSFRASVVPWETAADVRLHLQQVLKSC
HSF-1 act: HSF-1 activators, primary screen, NIH3T3-HGL cells, MG132 stress, luminescence, single point; NIH3T3-HGL HSF-1 luciferase reporter, 8 h; 100% = twice DMSO control signal; activation, % at 9 µM; hit rate 1.7% among 300,000;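 active = mean replicate activation of at least 50% with a set share of replicates each reaching 50%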
HSF1 inhib: HSF1 inhibitors in luciferase reporter cells, primary screen, cell-based, NIH3T3, luminescence | NIH3T3-HGL HSE-luciferase, MG132-induced, luminescence 8 h; stronger effect = lower value | activity change, negative = inhibition, % at 7.5 µM (by protocol) | hit rate 0.77% among 300,000;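 active = more than half of replicate wells show activity change below -50%, luminescence cut by over half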;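 also: luciferase reports HSF-1 transcriptional activity via heat shock element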
AI-2 QS mod: Vibrio harveyi AI-2 quorum sensing modulators, primary screen, JMH597 strain, luminescence/OD600 ratio; AID 2094, 2009; activity change, % at 7.5 µM; Vibrio harveyi JMH597 AI-2 luminescence/OD600 ratio, 9 h; stronger effect = lower value; strain lacks LuxN and CqsS sensors; 0 = neutral-control median; hit rate 0.4% among 300,000; in the data active = activity change below about -75%, passing the limit was not always enough;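 also: luminescence divided by OD600 gain over 9 h not by final OD600 alone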
ALR H2O2 inh: inhibitors of human ALR sulfhydryl oxidase, primary screen, biochemical, H2O2 detection, HRP-luminol luminescence, single point | inhibition, % (test concentration not listed) | hit rate 3.8% among 290,000 | FAD-linked sulfhydryl oxidase ALR (Homo sapiens), P55789 | purified ALR, DTT oxidation;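 active = mean replicate inhibition above about 79%, with every replicate also reaching it, limit read from the data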
Target sequence (P55789 whole entry, looked up): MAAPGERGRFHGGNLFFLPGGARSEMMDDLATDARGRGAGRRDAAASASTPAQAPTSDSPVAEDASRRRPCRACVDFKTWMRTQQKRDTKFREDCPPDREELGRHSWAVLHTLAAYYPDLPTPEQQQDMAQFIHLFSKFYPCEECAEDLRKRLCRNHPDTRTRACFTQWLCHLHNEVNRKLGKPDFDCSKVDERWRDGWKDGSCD
HCV core dimer: inhibitors of HCV core protein dimerization, primary screen, biochemical, TR-FRET, high-throughput | TR-FRET GST/Flag-core106 dimerization, 1536-well | inhibition, % at 5 µM | hit rate 0.33% among 300,000;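 active = inhibition above the mean of all tested compounds plus 3 SD, set per screening campaign, cut at about 45% in these data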
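System: GST-tagged and Flag-tagged HCV core protein residues 1-106 / Input: core106 proteins, GST 13.5 nM and Flag 17 nM / Buffer or medium: KF-containing HEPES buffer, pH 7.45, DTT, CHAPS, BSA / Probe or stimulus: Eu-anti-GST and XL665-anti-Flag labelled anti-tag antibodies / Schedule: 4 h, 22.5 °C incubation / Technique: TR-FRET 671 and 617 nm emission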
Numbers stand for hits; n = inactive; u = inconclusive; x = not tested or not shown. Most compounds without a hit are left out; they make up all but 6.8% or so of the library.

SMILES	PHOSPHO1 inh	HSF-1 act	HSF1 inhib	AI-2 QS mod	ALR H2O2 inh	HCV core dimer
Cc1c(NC(=O)CSc2ncnc3ccccc23)c(=O)n(-c2ccccc2)n1C	n	n	n	n	x	n
COC(=O)[C@H](CCSC)NC(=O)Nc1cccc(C)c1C	n	96	n	n	x	n
N#Cc1nc(-c2cccs2)oc1NCc1ccccc1	n	n	n	-91	n	n
CCOc1ccc(/C=c2\sc3nc(-c4ccco4)nn3c2=O)cc1OCC	n	x	x	n	n	70
CCN(CC)CCNC(=O)C(=O)NCC1OCCN1S(=O)(=O)c1ccc([N+](=O)[O-])cc1 (configuration not stated)	n	n	n	n	n	n
COc1cccc(Nc2ccccc2C(=O)O)c1	n	n	n	n	98.5	n
CC1(C)Cc2c(sc3ncn4c(=S)[nH]nc4c23)CO1	68	n	n	n	x	n
CC1(C)Cc2c(sc3ncn(N)c(=N)c23)CO1	n	n	n	n	n	n
O=C(CN(c1cccc(C(F)(F)F)c1)S(=O)(=O)c1ccc(Cl)c([N+](=O)[O-])c1)NCc1ccccc1	n	n	n	n	n	n
Cc1ccc(-c2csc3nnc(SCC(=O)N4CCN(Cc5ccccc5)CC4)n23)cc1	74	n	n	n	x	n
CCOc1cc(CNc2ccc3c(c2)OCCO3)cc(Br)c1OCC	n	n	-82.0	n	n	n
CC(C)C(=O)N1CCC(n2nccc2NC(=O)CCOc2ccccc2)CC1	n	54	n	n	n	x
Cc1cc(C)c2c(=O)[nH]c(SCC(=O)Nc3ccc(N(C)C)cc3)nc2n1	n	n	n	n	99.3	n
CCCNC(=O)c1c(C)cc(=O)oc1C	n	n	n	n	n	n
Cc1cc(NCc2ccccn2)n2ncc(-c3ccc(Cl)cc3)c2n1	n	53	n	n	n	n
COc1ccc(/C=C/C(=O)NC(=S)NNC(=O)c2cccs2)cc1OC	n	n	n	n	99	n
CC(Oc1ccc(Br)cc1)C(=O)N(C)CC(=O)Nc1ccc(N2CCOCC2)cc1 (configuration not stated)	x	n	n	n	99	n
O=C(O)c1cc2c(cn1)[nH]c1ccccc12	n	n	n	n	n	n
COc1ccc(C2SCC(=O)N2CCc2ccc(OC)c(OC)c2)cc1 (configuration not stated)	n	n	n	n	n	n
S=C(Nc1ccccc1)N1CCN(C(=S)c2ccccc2)CC1	n	n	n	n	n	n
O=c1cc(-c2ccccc2)c2ccc(O)cc2o1	x	n	-51	n	n	n
COc1ccc(-n2c(C)cc(-c3csc(NC(=O)c4ccc(S(=O)(=O)N(C)C)cc4)n3)c2C)cc1	n	n	-54	n	n	53
CCc1nc2nc(C)c(NS(=O)(=O)c3ccc(Cl)cc3)c(=O)n2[nH]1	n	n	n	n	x	n
Cc1cc(-c2nc(C)c(-c3nnc(SCC(=O)Nc4ccc(Cl)cc4)n3C)s2)no1	n	n	n	n	x	n
O=C(Nc1cc2c(cc1Cl)OCCCO2)c1ccc(F)cc1	n	n	n	n	n	n
SMILES	PHOSPHO1 inh	HSF-1 act	HSF1 inhib	AI-2 QS mod	ALR H2O2 inh	HCV core dimer
CCCCN(C(=O)C1CSC2(C)CCC(=O)N12)c1c(N)n(CC(C)C)c(=O)[nH]c1=O (configuration not stated)	x	x	x	x	n	x
Cc1ccccc1Nc1c(-c2ccc(N3CCOCC3)cc2)nc2ncccn12	n	n	n	n	98	n
CCc1nnc(N/N=C/c2cc(Br)c(O)cc2O)n1N	n	57	n	n	83	n
C=CCn1c(C)cc(C(=O)COC(=O)[C@@H](NC(=O)c2ccccc2Cl)C(C)C)c1C	n	n	-61	n	n	n
O=C(O)Cn1c(SCCOc2ccc(Cl)cc2)nc2ccccc21	n	63	n	n	n	x
CC(=O)c1ccc(NC(=O)CN2CCCC2)cc1	x	n	n	n	n	n
C/C(=N/Nc1ccccc1C(=O)O)c1cccs1	n	n	n	n	95	n
CCOC(=O)c1sc(NC(=O)CSc2nc(C)cc(-c3ccccc3)n2)c(C#N)c1C	88	n	n	n	n	n
COC(=O)Cc1ccc(OC(=O)CCS(=O)(=O)c2ccc(Cl)cc2)cc1	x	n	n	n	n	n
COC(=O)c1ccc(OC(=O)CCS(=O)(=O)c2ccc(C)cc2)cc1	x	n	n	n	96	n
CC(C)CNS(=O)(=O)c1cc(C(=O)OCC(=O)c2ccc3c(c2)OCCO3)c(Cl)cc1Cl	n	69	n	n	n	n
COc1ccc(-c2nc(-c3cccc(C)c3)[nH]c(=O)c2C#N)cc1	n	n	n	n	n	n
CCOC(=O)Cn1nnnc1CN1CCN(c2ccc(OC)cc2)CC1	n	n	n	n	92	n
Cc1nc(NCCCn2ccnc2)c2oc3ccccc3c2n1	n	n	n	n	n	n
Cc1ccc(SC2=C(C(=O)O)CCCC2)cc1	n	n	n	n	n	n
O=C(CC1NCCN(Cc2ccccc2)C1=O)Nc1ccccc1 (configuration not stated)	n	n	n	n	n	n
CCCS(=O)(=O)N1CCN=C1SCc1cccc2ccccc12	n	n	n	n	99	n
CCn1c(=O)n(CC)c2cc(N3CCCC3)c(NC(=O)c3c(F)cccc3F)cc21	n	n	n	n	99	n
COc1cccc(Nc2ccc(C(=O)O)cc2[N+](=O)[O-])c1	n	n	n	n	n	n
O=C(N/N=C/c1ccc(Cl)cc1)Nc1ccccc1	n	n	n	n	x	n
CCC(C(=O)N1CCC(C(N)=O)CC1)n1nc(C)n2c(cc3occc32)c1=O (configuration not stated)	n	n	n	n	n	n
Cc1[nH]c2c(C)cccc2c1CN1CCC(CO)(Cc2ccccc2)CC1	n	n	n	n	n	n
CN(C)c1ccc(NC(=O)CSc2nc3c(c(=O)[nH]2)CCCC3)cc1	n	n	n	n	96.2	n
CCNc1nc(NCC)n2c(SCC(=O)Nc3ccc(F)cc3)nnc2n1	x	n	n	n	n	n
O=C(CSCc1ccccc1)N1CCN(c2ccc(F)cc2)CC1	n	n	n	n	88	n
COc1ccc(CCNC(=O)[C@@H](NC(=O)N2CCn3c2nc2ccccc23)C(C)C)cc1OC	n	n	n	n	n	n
CN(C)S(=O)(=O)c1ccc(C(=O)Nc2nc(-c3cccs3)cs2)cc1	n	n	n	n	n	n
COc1ccc(-n2nc(C(=O)NCC(=O)N3CCOCC3)c3ccccc3c2=O)cc1Cl	n	56.2	n	n	n	n
CNS(=O)(=O)c1cccc(C(=O)OCc2csc(-c3ccccc3)n2)c1	n	67	n	n	u	n

Screens (PubChem)
